In brackets after ≈: the same amount, converted by molar mass. Activity calls are given as the source filed them. The calls are words filed in the database; no cut-off is given here.
Tests used:
Assay type in all cases: functional
MCF7 = test: Antiproliferative activity against Homo sapiens (human) MCF7 cells after 72 hr by SRB assay; conditions: for IC50: MCF7, 72 h, read-out: ID50 (the source's name)
In short: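 MCF-7 breast cancer cells at 10^5/ml in Eagle's medium with 10% FBS, antibiotics, 2 mM glutamine, 1.0 mM pyruvate, 1% amino acids and 0.8 mg/l insulin, 37°C, 5% CO2. After 24 h, compounds at 0.1–100 μg/ml (acetone/ethanol controls) were added for 72 h. SRB read-out: cold 50% TCA fixation, 0.4% SRB stain, Tris extraction, 540 nm. Triplicates, repeated 3–5 times; 50% proliferation inhibition dose (ID50, μg/ml).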

HT-29 = test: Antiproliferative activity against Homo sapiens (human) HT-29 cells after 72 hr by SRB assay; conditions: for IC50: HT-29, 72 h, read-out: ID50 (the source's name)
In short: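 HT-29 colon adenocarcinoma cells were plated at 10^5/ml in RPMI 1640/Opti-MEM (1:1) with 5% FBS, antibiotics, 1 mM pyruvate and 2 mM glutamine. Test agents (0.1–100 μg/ml, solvent-matched controls) were added after 24 h and left for 72 h. Cells were TCA-fixed and stained 30 min with 0.4% SRB in 1% acetic acid, dye extracted with 10 mM Tris, OD 540 nm. Triplicates, 3–5 experiments; ID50 (μg/ml).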

CCRF-CEM = test: Antiproliferative activity against Homo sapiens (human) CCRF-CEM cells after 72 hr by MTT assay; conditions: for IC50: read-out: ID50 (the source's name)
In short: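 Human leukemia CCRF/CEM cells seeded at 10^5/ml in RPMI 1640 with 10% FBS, penicillin/streptomycin and 2 mM L-glutamine at 37°C, 5% CO2. Compounds were added after 24 h at 0.1–100 μg/ml, with acetone or ethanol vehicle controls, and exposure ran 72 h. MTT was given for 4 h, formazan solubilized in SDS/DMF for 24 h, and read at 570 nm. Triplicates, 3–5 repeats; ID50 in μg/ml vs untreated.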

Compound | IC50 (MCF7) | IC50 (HT-29) | IC50 (CCRF-CEM) | ID50 (HT-29) | ID50 (CCRF-CEM) | ID50 (MCF7)
COc1ccc([C@@H]2CC(=O)c3c(OC)cc(OC)c(CC=C(C)C)c3O2)cc1 [7,4'-DI-O-METHYLISOXANTHOHUMOL] | 6.6 µg/mL (≈ 17.3 µM) | 6 µg/mL (≈ 15.7 µM) | 5 µg/mL (≈ 13.1 µM) |  |  | 
COc1cc(O)c(CC=C(C)C)c2c1C(=O)CC(c1ccc(O)cc1)O2 (configuration not stated) [ISOXANTHOHUMOL] | 9.4 µg/mL (≈ 26.5 µM) | 32.6 µg/mL (≈ 92 µM) | 18.2 µg/mL (≈ 51.4 µM) |  |  | 
CC(C)=CCc1c(O)cc(O)c2c1OC(c1ccc(O)cc1)CC2=O (configuration not stated) [SOPHORAFLAVANONE B] | 19.4 µg/mL (≈ 57 µM) | 33.2 µg/mL (≈ 97.5 µM) | 24.2 µg/mL (≈ 71.1 µM) |  |  | 
CC(=O)Oc1ccc(C2CC(=O)c3c(O)cc(OC(C)=O)c(CC=C(C)C)c3O2)cc1 (configuration not stated) [7,4'-DI-O-ACETYL-8-PRENYLNARINGENIN] | 28 µg/mL (≈ 66 µM) | 36.1 µg/mL (≈ 85.1 µM) | 37 µg/mL (≈ 87.2 µM) |  |  | 
C=CCOc1ccc([C@@H]2CC(=O)c3c(OC)cc(OCC=C)c(CC=C(C)C)c3O2)cc1 [7,4'-DI-O-ALLYLISOXANTHOHUMOL] | 5.2 µg/mL (≈ 12 µM) | 6.2 µg/mL (≈ 14.3 µM) | 2.7 µg/mL (≈ 6.21 µM) |  |  | 
COc1ccc(C2CC(=O)c3c(O)cc(OC)c(CC=C(C)C)c3O2)cc1 (configuration not stated) [7,4'-DI-O-METHYL-8-PRENYLNARINGENIN] | 36.9 µg/mL (≈ 100 µM) |  |  | inactive | inactive | 
C=CCOc1ccc(C2CC(=O)c3c(O)cc(OCC=C)c(CC=C(C)C)c3O2)cc1 (configuration not stated) |  |  |  | inactive | inactive | inactive
CCCCCOc1cc(OC)c2c(c1CC=C(C)C)O[C@H](c1ccc(O)cc1)CC2=O [7-O-N-PENTYLISOXANTHOHUMOL] | 8.3 µg/mL (≈ 19.6 µM) | 6.9 µg/mL (≈ 16.3 µM) | 5.4 µg/mL (≈ 12.7 µM) |  |  | 
COc1cc(O)c(CC=C(C)C)c(O)c1C(=O)/C=C/c1ccc(O)cc1 [XANTHOHUMOL] | 4.7 µg/mL (≈ 13.3 µM) | 3.8 µg/mL (≈ 10.7 µM) | 4.1 µg/mL (≈ 11.6 µM) |  |  | 
COc1cc(OC(C)=O)c(CC=C(C)C)c2c1C(=O)C[C@@H](c1ccc(OC(C)=O)cc1)O2 [7,4'-DI-O-ACETYLISOXANTHOHUMOL] | 16.9 µg/mL (≈ 38.5 µM) | 32.1 µg/mL (≈ 73.2 µM) | 23.3 µg/mL (≈ 53.1 µM) |  |  | 
CCCCCOc1cc(O)c2c(c1CC=C(C)C)OC(c1ccc(O)cc1)CC2=O (configuration not stated) [7-O-PENTYL-8-PRENYLNARINGENIN] | 3.9 µg/mL (≈ 9.5 µM) | 10 µg/mL (≈ 24.4 µM) | 4.8 µg/mL (≈ 11.7 µM) |  |  | 
CCCCCOc1ccc([C@@H]2CC(=O)c3c(OC)cc(OCCCCC)c(CC=C(C)C)c3O2)cc1 [7,4'-DI-O-N-PENTYL-8-ISOXANTHOHUMOL] | 7.1 µg/mL (≈ 14.4 µM) | 8.2 µg/mL (≈ 16.6 µM) | 4.3 µg/mL (≈ 8.69 µM) |  |  | 
CCCCCCCCCCCCCCCC(=O)Oc1ccc(C2CC(=O)c3c(O)cc(OC(=O)CCCCCCCCCCCCCCC)c(CC=C(C)C)c3O2)cc1 (configuration not stated) |  |  |  | inactive | inactive | inactive
CCCCCCCCCCCCCCCC(=O)Oc1ccc([C@@H]2CC(=O)c3c(OC)cc(OC(=O)CCCCCCCCCCCCCCC)c(CC=C(C)C)c3O2)cc1 |  |  |  | inactive | inactive | inactive

From ChEMBL document CHEMBL3046444, “Antiproliferative activity and synthesis of 8-prenylnaringenin derivatives by demethylation of 7-O- and 4'-O-substituted isoxanthohumols” (2012)
